Published values collected from several papers.
Compare with care: the assays were run in different laboratories.
Target: Bone morphogenetic protein receptor type-1B (BMPR1B, Homo sapiens, UniProt O00238)

The remaining activity of `O=C(Nc1cnn(-c2csc(C(=O)NC3COC3)c2)c1)Nc1ccccc1Cl` is reported as 109% (enzyme activity; inhibitor; 5 µM).
With `Cc1ccc(C(=O)Nc2ccc(CN3CCN(C)CC3)c(C(F)(F)F)c2)cc1C#Cc1cnc2cccnn12` the remaining activity was 96% (enzyme activity; 23.5 nM).
With `Cc1ccc(NC(=O)c2ccc(C)c(C(F)(F)F)c2)cc1C#Cc1nn(C2CCC(O)CC2)c2ncnc(N)c12` (stereo not shown) the remaining signal was 18% (cell-free assay; 10 µM).
`N#Cc1ccc(Nc2ccc3[nH]c(=O)[nH]c3c2)c(Cl)c1` has a remaining binding of 100% (cell-free assay; competition with immobilised ligand; 1 µM).
For `Cc1cnc(NC2CCOCC2)nc1-n1cnc(C(=O)NC(CN)c2cc(F)cc(Cl)c2)c1` (stereo not shown), the remaining activity was 106% (enzyme activity; inhibitor; radiometric; 1 µM).
For `CN1CC(Oc2cnc(C#N)cc2-c2ccn3nc(NC(=O)C4CC4)cc3c2)C1`, the inhibition was -1% (enzyme activity; inhibitor; 1 µM).
`CNC(=O)c1ccc(Nc2ncc(C(F)(F)F)c(NCc3nccnc3N(C)S(C)(=O)=O)n2)cc1` gave a remaining binding of 65% (cell-free assay; competition with immobilised ligand; 0.1 µM).
With `CC(C)(O)[C@H]1CC[C@H](Nc2ccc3ncc(-c4cccc(C(F)(F)F)c4)n3n2)CC1` the remaining activity was 147% (enzyme activity; inhibitor; 1 µM).
With `Cc1sc(C(=O)NC2COC2)cc1-n1cc(NC(=O)Nc2c(F)cccc2Cl)cn1` the remaining activity was 104% (enzyme activity; inhibitor; 10 µM).
`C[C@@H]1CCN(c2nccc(-c3cnn4ncccc34)n2)C1` gave a remaining binding of 68% (binding; 1 µM).
The remaining activity of `COc1cc(Cl)c(C(=O)N[C@@H](CN[C@H]2CC[C@@H](N)CC2)Cc2ccc(C#N)cc2)cc1-c1ccc(CN[C@H](C)c2ccc(C)cc2)o1` is reported as 101% (enzyme activity; inhibitor; 1 µM).
With `Cc1cc(NC(=O)c2cccc3cc(-c4cccc5[nH]nc(N)c45)ccc23)ccc1F` the activity vs control was 100% (enzyme activity; inhibitor; 0.1 µM).
`Nc1ncnc2occ(-c3ccc(NC(=O)Nc4cc(C(F)(F)F)ccc4F)cc3)c12` has a remaining signal of 37% (cell-free assay; 20 µM).
